An excerpt weighted towards active compounds, which were near 1.5% of everything screened.
CXCR6 inh – CXCR6 receptor inhibitors, primary screen, cell-based, beta-arrestin, luminescence, CHO-K1 PathHunter, 1536-well; C-X-C chemokine receptor type 6 (Homo sapiens), O00574; inhibition, % at 20 µM; hit rate 0.36% among 360,000; AID 602244, 2012; in the data active = inhibition above about 34%, passing the limit was not always enough;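 also: antagonist mode with CXCL16 agonist at 10 nM final; 0% = 10 nM CXCL16 with DMSO and 100% = unstimulated wells without agonist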
Target sequence (O00574 whole entry, looked up): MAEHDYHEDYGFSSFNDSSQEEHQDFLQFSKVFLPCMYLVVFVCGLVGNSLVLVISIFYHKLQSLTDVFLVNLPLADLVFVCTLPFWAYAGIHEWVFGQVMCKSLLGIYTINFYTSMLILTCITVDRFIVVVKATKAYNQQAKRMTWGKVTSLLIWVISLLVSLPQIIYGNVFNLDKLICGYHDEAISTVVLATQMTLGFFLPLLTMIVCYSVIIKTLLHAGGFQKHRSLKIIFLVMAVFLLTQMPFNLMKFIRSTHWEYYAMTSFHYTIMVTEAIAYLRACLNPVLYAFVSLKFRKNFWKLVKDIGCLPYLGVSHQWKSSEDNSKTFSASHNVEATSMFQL
EBI2 antag – EBI2 receptor antagonists, beta-arrestin recruitment, primary screen, cell-based, luminescence, 7a,25-OHC stimulation, uHTS | G-protein coupled receptor 183 (Homo sapiens), P32249 | 7a,25-OHC stimulated | inhibition, % at 5 µM | hit rate 0.81% among 360,000; in the data active = inhibition above about 38%;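 also: enzyme fragment complementation signal reports receptor beta-arrestin coupling in cells; 0% = agonist plus DMSO wells and 100% = wells without agonist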
APJ ag – agonists of human apelin receptor APJ, primary screen, CHO-K1 cells, PathHunter beta-arrestin, luminescence. activation, % at 20 µM. 0% DMSO wells, 100% apelin. AID 2520, 2010. hit rate 0.11% among 330,000. P35414;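 active = activation more than six SD over the plate average, tested at 20 µM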;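 also: 0% = DMSO alone and 100% = apelin-13 at 10 nM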
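Test system: CHO-K1 APJ beta-arrestin complementation cell line | Compound: Single test compound dose, 20 µM final, 1% DMSO | Incubation: Compound 90 min 25 °C, reagent 1 h | Measured by: beta-gal luminescence | Read-out basis: APJ–arrestin association signal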
CCR6 antag – CCR6 receptor antagonists, primary screen, cell-based, CHO-K1, luminescence, beta-arrestin, uHTS; CHO-K1 CCR6 PathHunter beta-arrestin, CCL20-stimulated; inhibition, % at 20 µM; hit rate 0.49% among 340,000; AID 493098, 2011;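 active = compounds whose inhibition of the agonist-driven luminescence signal at 20 µM reaches about 50%, limit read from the data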;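 also: cells stimulated with CCL20 at 14 nM final; plate controls were DMSO with CCL20 for no effect and DMSO without agonist for full effect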
APJ antag – antagonists of human apelin receptor APJ, primary screen, CHO-K1 cells, beta-arrestin complementation, luminescence | hit rate 0.32% among 330,000 | inhibition, % at 20 µM | AID 2521, 2010;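 active = inhibition above about 40% at 20 µM, limit read from the data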;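 also: cells challenged with 10 nM apelin-13 agonist together with compound; plate controls were apelin-13 plus DMSO wells for no effect and DMSO wells lacking apelin-13 for full effect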
APJ antag conf – APJ antagonists blocking beta-arrestin recruitment, confirmation, cell-based, luminescence, single concentration, uHTS hits; hit rate 66% among 950; AID 2766, 2010; antagonist mode; shares compounds with APJ antag; inhibition, % at 20 µM; in the data active = inhibition above about 50%
CXCR6 antag conf – CXCR6 receptor antagonists, confirmation, cell-based, single concentration, beta-arrestin, luminescence. inhibition, % at 20 µM. AID 602409, 2012. shares compounds with CXCR6 inh. hit rate 65% among 700. CHO-K1 CXCR6 PathHunter beta-arrestin;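 active = mean inhibition over four retests above 40%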;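 also: receptor stimulated with 10 nM CXCL16 agonist; beta-galactosidase fragment complementation upon beta-arrestin recruitment to receptor; plate controls were CXCL16 plus DMSO for no effect and DMSO without CXCL16 for full effect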
EBI2 antag conf – EBI2 antagonist hit retest, beta-arrestin, confirmation, cell-based, single concentration, luminescence, 7a,25-OHC stimulation; AID 651997, 2013; inhibition, % at 5 µM; shares compounds with EBI2 antag; hit rate 29% among 2,400; 7a,25-OHC antagonism;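 active = inhibition of at least 50%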
EBI2 agonist – EBI2 agonist activity of antagonist hits, confirmation, counter-screen for EBI2 antagonist project, cell-based, single concentration, agonist mode, luminescence; shares compounds with EBI2 antag; EBI2-expressing cells, 60 min; 0% vehicle, 100% 7α,25-dihydroxycholesterol control; activation, % at 5 µM; 2,400 tested, under 10 active; AID 652000, 2013;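 active = activation of at least 50%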
bGal cs – E. coli beta-galactosidase enzyme inhibition, confirmation, counter-screen for EBI2 antagonist project, biochemical, luminescence, single concentration | shares compounds with EBI2 antag | purified beta-galactosidase, luminescent Galacton Star, 15 min | inhibition, % at 5 µM | hit rate 1% among 2,400 | AID 652176, 2013;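 active = replicate-average signal at least 3 plate SD below neutral wells, shown as high inhibition, flagging enzyme-inhibiting false positives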;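 also: 0% = DMSO wells with enzyme and 100% = wells lacking enzyme; higher means stronger loss of beta-gal luminescence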
* = called active by the depositor; / = not tested or not shown.

SMILES | CXCR6 inh | EBI2 antag | APJ ag | CCR6 antag | APJ antag | APJ antag conf | CXCR6 antag conf | EBI2 antag conf | EBI2 agonist | bGal cs
C/C(=N\NC(=O)c1cc2ccccc2cc1O)c1ccccn1 | 17.9 | 50.5* | -19.6 | 19.9 | 44.1* | 29.7 | / | 75.5* | -2.2 | -1.9
COC(=O)C1=CN(c2ccc(Oc3ccccc3)cc2)C(N)=C(C#N)C1c1ccccc1 (stereo unspecified) | / | 5.2 | / | / | / | / | / | / | / | /
O=C(O)c1cccc(NC(=S)NC(=O)c2cncc(Br)c2)c1 | 58.1* | -3.1 | -3.7 | 42.3 | 42.8* | 81.4* | 26.7 | / | / | /
CCCOc1cccc(-c2cc(C(=O)N/N=C/c3ccccn3)c3ccccc3n2)c1 | 57.1* | 48.1* | -11.8 | 70.4* | 47.6* | 54.2* | 45.5* | 60.6* | 0.2 | 2.0
Cc1ccc(CN2C(=O)C(Cc3ccccc3)Nc3ncnc(N4CCN(c5ccccc5)CC4)c32)cc1 (stereo unspecified) | 74.2* | 59.9* | -20.8 | 80.3* | 73.5* | 111.3* | 72.0* | 61.7* | -3.2 | 37.4*
COc1ccc(OCC(=O)N2CCc3ccccc3C2)cc1 | 0.8 | 9.8 | -0.5 | -1.2 | -10.0 | / | / | / | / | /
COc1ccc([C@H]2CC(=O)C=C(C#CC(C)(C)C)C2)cc1 | -18.3 | 66.3* | 1.3 | 14.1 | -11.8 | / | / | 66.7* | 0.0 | -11.1
C/C(=N\NC(=O)c1ccc(F)cc1)c1ccccn1 | 71.6* | 64.1* | -11.1 | 80.2* | 60.2* | 87.2* | 85.7* | 84.0* | -2.1 | -9.9
Cc1ccc(NC2=CC(=O)CC(c3ccccc3)C2)cc1 (stereo unspecified) | -5.9 | 54.6* | -0.3 | 5.8 | 2.2 | / | / | 41.9 | 1.9 | 5.5
CCCCc1ccc(-n2nnnc2SCC(=O)Nc2cc(OC)c([N+](=O)[O-])cc2C)cc1 | 74.9* | 21.6 | -2.1 | 0.7 | 6.9 | / | 13.0 | / | / | /
CC(C)Nc1nc(NC(C)C)nc(SCCOC(=O)Nc2ccc(Cl)cc2Cl)n1 | 6.0 | 12.5 | -3.0 | 15.8 | -27.0 | / | / | / | / | /
COC(=O)Nc1ccc(S(=O)(=O)N2CCCC(C(=O)NCC3CCCO3)C2)cc1 (stereo unspecified) | -4.4 | -4.3 | -2.2 | 1.6 | -5.4 | / | / | / | / | /
COc1ccc(S(=O)(=O)Nc2ccccn2)cc1 | 4.6 | -3.4 | -0.6 | 3.3 | 18.9 | / | / | / | / | /
Cc1cc(O)ccc1NC(=S)NC(=O)c1cncc(Br)c1 | 51.0* | 6.2 | -7.5 | 70.4* | 43.5* | 82.4* | 48.0* | / | / | /
O=C1C(Cc2ccccc2)Nc2ncnc(N3CCN(c4ccccc4)CC3)c2N1Cc1ccc(Br)cc1 (stereo unspecified) | 74.5* | 74.8* | -12.3 | 86.8* | 81.7* | 118.3* | 79.1* | 70.6* | -4.0 | 41.3*
COc1ccccc1NC(=O)O/N=C(\N)c1ccccc1 | -15.5 | 5.6 | 7.6 | -12.8 | -71.9 | / | / | / | / | /
COc1cc(C2C(c3ccccc3)C(c3cc(OC)cc(=O)o3)C2c2ccccc2)oc(=O)c1 (stereo unspecified) | 3.3 | 0.9 | / | 10.8 | / | / | / | / | / | /
O=c1cc(CSc2ccc(Cl)cc2)nc(-c2ccccn2)[nH]1 | 54.3* | 48.2* | -11.4 | 79.1* | 51.0* | 69.8* | 68.1* | / | / | /
CC(C)[C@H](NC(=O)c1ccccc1)C(=O)OCC(=O)c1ccc(S(=O)(=O)N2CCCCC2)cc1 | 43.6* | 18.9 | -24.7 | 54.2* | 47.1* | 21.3 | 32.0 | / | / | /
CC(C)N(C)c1ncnc2c1ncn2[C@H]1CN(Cc2ccccc2)C[C@@H](CO)O1 | -6.2 | 16.2 | / | / | / | / | / | / | / | /

Compound activity (PubChem)
